Measurements taken from ChEMBL document CHEMBL1124554, “Chemical delivery systems for some penicillinase-resistant semisynthetic penicillins” (J Med Chem, 1989).

How the values were obtained:
[1] = Half-life at pH 7.4 in rat 10% brain homogenate; format: ADME
How it was run: (§1)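 Fresh rat whole blood, or rat brain homogenized to 10% (w/v) in pH 7.4 phosphate buffer (1/20 M), spiked from DMSO stock to 40 μM final and held at 37 °C. Timed samples were extracted three times with 8% DMSO in acetonitrile, centrifuged, filtered and analyzed by HPLC. Pseudo-first-order rate constants came from log peak height versus time. Values are means of two determinations.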

[2] = Half-life at pH 7.4 in rat blood; format: ADME, organism-based; how it was run: as §1
[3] = Half-life in phosphate buffer (0.05 M, mu = 0.15) at 30 degree Celsius with pH 6.07; format: ADME
How it was run: (§2)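 DMSO stock added to 10 mL phosphate buffer (0.05 M, μ = 0.15) at the stated pH. Timed samples were analyzed by HPLC, with UV detection at 360 nm for dihydro CDS forms and 260 nm for quaternary salts. Pseudo-first-order disappearance rate constants came from linear regression of log peak height versus time, and half-lives were derived from them.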

[4] = Half-life in phosphate buffer (0.05 M, mu = 0.15) at 30 degree Centigrade with pH 6.88; format: ADME; how it was run: as §2
[5] = Half-life in phosphate buffer (0.05 M, mu = 0.15) at 30 degree Celsius with pH 7.43; format: ADME; how it was run: as §2
[6] = Half-life in phosphate buffer (0.05 M, mu = 0.15) at 30 degree Celsius with pH 7.73; format: ADME; how it was run: as §2
[7] = Half-life in phosphate buffer (0.05 M, mu = 0.15) at 30 degree Celsius with pH 8.05; format: ADME; how it was run: as §2
Homo sapiens = organism: Homo sapiens; assay: Half-life at pH 7.4 in human blood; Compound insoluble; format: ADME, organism-based
How it was run: (§3)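 Freshly collected rabbit or human whole blood, spiked from DMSO stock to 40 μM final and kept at 37 °C. Timed samples were extracted three times with 8% DMSO in acetonitrile, centrifuged, filtered and analyzed by HPLC. Pseudo-first-order rate constants came from linear regression of log peak height versus time.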

Oryctolagus cuniculus [8] = organism: Oryctolagus cuniculus; assay: Half-life at pH 7.4 in rabbit blood; Compound insoluble; format: ADME, organism-based; how it was run: as §3
[9] = Half-life at pH 7.4 in human blood; format: ADME, organism-based; how it was run: as §3
[10] = Half-life at pH 7.4 in rabbit blood; format: ADME, organism-based, Oryctolagus cuniculus; how it was run: as §3
[11] = Half-life in phosphate buffer (0.05 M, mu = 0.15) at 30 degree Celsius and pH 6.15; format: ADME; how it was run: as §2
[12] = Half-life in phosphate buffer (0.05 M, mu = 0.15) at 30 degree Celsius and pH 6.93; format: ADME; how it was run: as §2
[13] = Half-life in phosphate buffer (0.05 M, mu = 0.15) at 30 degree Celsius and pH 7.45; format: ADME; how it was run: as §2
[14] = Half-life in phosphate buffer (0.05 M, mu = 0.15) at 30 degree Celsius with pH 7.79; format: ADME; how it was run: as §2
[15] = Second-order oxidation rate constant determined using ferricyanide; format: ADME
How it was run: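 Chemical oxidation with ferricyanide was run under pseudo-first-order conditions, with Fe(CN)6^3- in large excess over the CDS and pH held constant. Pseudo-first-order rates were measured at several ferricyanide concentrations, and the second-order constant (M^-1 s^-1) was derived from them.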

[16] = Half-life in phosphate buffer (0.05 M, mu = 0.15) at 30 degree Celsius with pH 8.14; format: ADME; how it was run: as §2
[17] = Lipophilicity was determined by reversed-phase HPLC; details: extrapolated to 100% water
[18] = Half-life in phosphate buffer (0.05 M, mu = 0.15) at 30 degree Celsius with pH 6.15; format: ADME; how it was run: as §2
[19] = Half-life in phosphate buffer (0.05 M, mu = 0.15) at 30 degree Celsius with pH 6.93; format: ADME; how it was run: as §2
[20] = Half-life in phosphate buffer (0.05 M, mu = 0.15) at 30 degree Celsius with pH 7.45; format: ADME; how it was run: as §2
Oryctolagus cuniculus [21] = organism: Oryctolagus cuniculus; assay: Concentration of compound after 10 min in rabbit brain; format: functional, organism-based
How it was run: (§4)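 Oxacillin at 20 mg/kg, or an equimolar dose of its CDS, given i.v. to male Sprague-Dawley rats (tail vein) or male New Zealand albino rabbits (ear vein). Vehicle was water/ethanol/propylene glycol at 20 mg/mL. Samples were rat trunk blood after decapitation or rabbit ear-vein blood, with brain removed and frozen. Oxacillin was assayed by B. subtilis ATCC 6633 paper-disk diffusion and by HPLC. Values are means of two determinations.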

Oryctolagus cuniculus [22] = organism: Oryctolagus cuniculus; assay: (§5) Concentration of compound after 5 minutes in rabbit blood; format: functional, organism-based; how it was run: as §4
Oryctolagus cuniculus [23] = organism: Oryctolagus cuniculus; assay: Concentration of compound after 5 minutes in rabbit brain; format: functional, organism-based; how it was run: as §4
Oryctolagus cuniculus [24] = organism: Oryctolagus cuniculus; assay: Concentration of compound after 10 min in rabbit blood; format: functional, organism-based; how it was run: as §4
Rattus norvegicus [25] = organism: Rattus norvegicus; assay: Concentration of compound after 3 minutes in rat blood; format: functional, organism-based
Rattus norvegicus [26] = organism: Rattus norvegicus; assay: Concentration of compound after 3 minutes in rat brain; format: functional, organism-based; how it was run: as §4
[27] = as §5; format: ADME, organism-based, Oryctolagus cuniculus
[28] = Concentration of compound after 10 minutes in rabbit blood; format: ADME, organism-based, Oryctolagus cuniculus

Row | Compound | half-life [3] [min] | half-life [4] [min] | half-life [5] [min] | half-life [6] [min] | half-life [1] [min] | half-life [2] [min] | half-life [14] [min] | ko [15] [M⁻¹ s⁻¹] | half-life [16] [min] | Log k [17] | also measured
1 | Cc1onc(-c2c(Cl)cccc2Cl)c1C(=O)NC1C(=O)N2C1SC(C)(C)[C@@H]2C(=O)OCOC(=O)c1ccc[n+](C)c1.[I-] (some centres not stated) | 44.4 | 14.7 | 3.9 | 2.9 | 1 | 0.7 |  |  |  |  | 
2 | COc1cccc(OC)c1C(=O)NC1C(=O)N2C1SC(C)(C)[C@@H]2C(=O)OCOC(=O)c1ccc[n+](C)c1.[I-] (some centres not stated) | 58.6 | 12 | 3.6 | 2 | 1.1 | 1 |  |  |  |  | T1/2 (Homo sapiens): Insoluble; T1/2 (Oryctolagus cuniculus [8]): Insoluble; half-life [7]: 1 min
3 | COc1cccc(OC)c1C(=O)NC1C(=O)N2C1SC(C)(C)[C@@H]2C(=O)OCOC(=O)C1=CN(C)C=CC1 (some centres not stated) |  |  |  |  | 8 | 0.2 | 103 | 0.701 | 55.7 | 2.28 | half-life [9]: 116 min; half-life [10]: 10.7 min; half-life [11]: 130 min; half-life [12]: 238 min; half-life [13]: 134 min
4 | Cc1onc(-c2c(Cl)cccc2Cl)c1C(=O)NC1C(=O)N2C1SC(C)(C)[C@@H]2C(=O)[O-].[Na+] (some centres not stated) |  |  |  |  |  |  |  |  |  | 2.435 | 
5 | Cc1onc(-c2ccccc2)c1C(=O)NC1C(=O)N2C1SC(C)(C)[C@@H]2C(=O)OCOC(=O)C1=CN(C)C=CC1 (some centres not stated) |  |  |  |  | 5.4 | 1.1 | 172 | 0.48 | 100 | 2.82 | half-life [9]: 7.5 min; half-life [10]: 23.7 min; half-life [18]: 249 min; half-life [19]: 277 min; half-life [20]: 196 min; Concentration (Oryctolagus cuniculus [21]): 0.3 µg/mL; Concentration (Oryctolagus cuniculus [22]): 4.6 µg/mL; Concentration (Oryctolagus cuniculus [23]): 0.3 µg/mL; Concentration (Oryctolagus cuniculus [24]): 2.2 µg/mL; Concentration (Rattus norvegicus [25]): 26.2 µg/mL; Concentration (Rattus norvegicus [26]): 2.1 µg/mL
6 | Cc1onc(-c2ccccc2)c1C(=O)N[C@@H]1C(=O)N2[C@@H]1SC(C)(C)[C@@H]2C(=O)[O-].[Na+] |  |  |  |  |  |  |  |  |  | 1.868 | concentration at 5 min [27]: 15300 ng/mL; concentration at 10 min [28]: 9100 ng/mL; Concentration (Rattus norvegicus [25]): 41.1 µg/mL
7 | Cc1onc(-c2ccccc2Cl)c1C(=O)NC1C(=O)N2C1SC(C)(C)[C@@H]2C(=O)[O-].[Na+] (some centres not stated) |  |  |  |  |  |  |  |  |  | 2.097 | 
8 | Cc1onc(-c2c(Cl)cccc2Cl)c1C(=O)NC1C(=O)N2C1SC(C)(C)[C@@H]2C(=O)OCOC(=O)C1=CN(C)C=CC1 (some centres not stated) |  |  |  |  | 12.6 | 4.1 | 932 | 0.23 | 598 | 3.41 | half-life [18]: 464 min; half-life [19]: 1010 min; half-life [20]: 1030 min
9 | COc1cccc(OC)c1C(=O)N[C@@H]1C(=O)N2[C@@H]1SC(C)(C)[C@@H]2C(=O)[O-].[Na+] |  |  |  |  |  |  |  |  |  | 0.658 | 
10 | Cc1onc(-c2ccccc2Cl)c1C(=O)NC1C(=O)N2C1SC(C)(C)[C@@H]2C(=O)OCOC(=O)C1=CN(C)C=CC1 (some centres not stated) |  |  |  |  | 10 | 3.8 | 305 | 0.36 | 165 | 3.06 | half-life [18]: 350 min; half-life [19]: 506 min; half-life [20]: 377 min

Now from value to molecule, other results behind:

Row | half-life [3] [min] | half-life [4] [min] | half-life [5] [min] | half-life [6] [min] | Compound | half-life [1] [min] | half-life [2] [min] | half-life [14] [min] | ko [15] [M⁻¹ s⁻¹] | half-life [16] [min] | Log k [17] | also measured
11 | 56 | 11.3 | 3.5 | 2.1 | Cc1onc(-c2ccccc2Cl)c1C(=O)NC1C(=O)N2C1SC(C)(C)[C@@H]2C(=O)OCOC(=O)c1ccc[n+](C)c1.[I-] (some centres not stated) | 1.1 | 0.6 |  |  |  |  | half-life [7]: 1 min
12 | 49 | 10.3 | 3.4 | 1.9 | Cc1onc(-c2ccccc2)c1C(=O)NC1C(=O)N2C1SC(C)(C)[C@@H]2C(=O)OCOC(=O)c1ccc[n+](C)c1.[I-] (some centres not stated) | 1.2 | 0.7 |  |  |  |  | half-life [7]: 1.1 min
